Here are results for one molecule from ChEMBL document CHEMBL1926556, “Synthesis and biological activities of 2-[(heteroaryl)methyl]imidazolines” (Bioorg Med Chem, 2012).

Calls of active or inactive are those of the source. No cut-off for these calls is given here.

The target in assay [1] is T1, Adrenergic receptor alpha-2 (Rattus norvegicus, UniProt P22086+P19328+P22909).
T1 sequence (P22086 whole entry): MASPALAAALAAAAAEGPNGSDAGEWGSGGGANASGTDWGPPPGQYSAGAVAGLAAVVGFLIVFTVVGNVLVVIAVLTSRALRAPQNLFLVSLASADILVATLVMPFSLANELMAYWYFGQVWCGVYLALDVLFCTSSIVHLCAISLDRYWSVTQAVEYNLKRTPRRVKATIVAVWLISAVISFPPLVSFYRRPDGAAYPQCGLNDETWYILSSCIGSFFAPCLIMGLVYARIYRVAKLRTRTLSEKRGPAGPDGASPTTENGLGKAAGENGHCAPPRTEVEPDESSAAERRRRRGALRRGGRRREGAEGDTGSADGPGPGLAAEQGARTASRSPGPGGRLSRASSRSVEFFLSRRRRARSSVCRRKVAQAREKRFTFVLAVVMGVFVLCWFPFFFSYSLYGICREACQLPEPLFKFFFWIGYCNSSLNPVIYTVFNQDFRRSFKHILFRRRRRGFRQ
T1 sequence (P19328 whole entry): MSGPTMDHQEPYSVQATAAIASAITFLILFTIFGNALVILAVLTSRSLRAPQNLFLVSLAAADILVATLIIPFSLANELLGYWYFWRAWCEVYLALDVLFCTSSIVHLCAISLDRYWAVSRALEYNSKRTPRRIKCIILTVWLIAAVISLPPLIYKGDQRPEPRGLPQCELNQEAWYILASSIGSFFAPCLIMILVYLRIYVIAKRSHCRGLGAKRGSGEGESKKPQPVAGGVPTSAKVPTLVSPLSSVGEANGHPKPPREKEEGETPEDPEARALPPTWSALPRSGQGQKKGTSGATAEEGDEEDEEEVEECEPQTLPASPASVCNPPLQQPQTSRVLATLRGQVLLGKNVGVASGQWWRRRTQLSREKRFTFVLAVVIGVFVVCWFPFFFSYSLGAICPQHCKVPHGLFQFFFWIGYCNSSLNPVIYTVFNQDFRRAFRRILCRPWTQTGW
T1 sequence (P22909 whole entry): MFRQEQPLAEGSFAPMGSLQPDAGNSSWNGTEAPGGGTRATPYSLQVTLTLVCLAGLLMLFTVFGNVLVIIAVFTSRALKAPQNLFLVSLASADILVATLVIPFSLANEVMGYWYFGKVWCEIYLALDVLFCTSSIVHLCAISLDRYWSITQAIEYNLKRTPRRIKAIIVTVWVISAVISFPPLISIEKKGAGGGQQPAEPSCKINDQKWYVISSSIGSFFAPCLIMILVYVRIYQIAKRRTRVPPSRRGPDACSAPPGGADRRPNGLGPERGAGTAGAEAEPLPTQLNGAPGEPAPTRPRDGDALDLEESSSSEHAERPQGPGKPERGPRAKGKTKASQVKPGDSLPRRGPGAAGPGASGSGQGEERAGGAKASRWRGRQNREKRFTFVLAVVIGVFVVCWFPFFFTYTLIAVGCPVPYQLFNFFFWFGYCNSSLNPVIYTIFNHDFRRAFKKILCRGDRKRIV
The assay can be described thus: Displacement of […] from adrenoceptor alpha2 in Sprague-Dawley rat brain membranes after 45 mins by scintillation counting. The assay is classed as cell membranes, Membrane. In a few lines: (§1)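 Crude P2 membranes from male Sprague–Dawley rat brain (250–280 g), 0.2–0.3 mg protein. Radioligand 1 nM: [3H]2BFI for I2, [3H]prazosin for α1, [3H]RX821002 for α2. Non-specific binding defined by 10 µM BU224 (I2), 10 µM phenylephrine (α1) or 10 µM rauwolscine (α2). 11 concentrations from 0.01 nM to 100 µM, triplicate, 45 min at RT. Filtration and scintillation counting; Ki by Cheng–Prusoff.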

The target in assay [2] is T2, Adrenergic receptor alpha-1 (Rattus norvegicus, UniProt P15823+P23944+P43140).
T2 sequence (P15823 whole entry): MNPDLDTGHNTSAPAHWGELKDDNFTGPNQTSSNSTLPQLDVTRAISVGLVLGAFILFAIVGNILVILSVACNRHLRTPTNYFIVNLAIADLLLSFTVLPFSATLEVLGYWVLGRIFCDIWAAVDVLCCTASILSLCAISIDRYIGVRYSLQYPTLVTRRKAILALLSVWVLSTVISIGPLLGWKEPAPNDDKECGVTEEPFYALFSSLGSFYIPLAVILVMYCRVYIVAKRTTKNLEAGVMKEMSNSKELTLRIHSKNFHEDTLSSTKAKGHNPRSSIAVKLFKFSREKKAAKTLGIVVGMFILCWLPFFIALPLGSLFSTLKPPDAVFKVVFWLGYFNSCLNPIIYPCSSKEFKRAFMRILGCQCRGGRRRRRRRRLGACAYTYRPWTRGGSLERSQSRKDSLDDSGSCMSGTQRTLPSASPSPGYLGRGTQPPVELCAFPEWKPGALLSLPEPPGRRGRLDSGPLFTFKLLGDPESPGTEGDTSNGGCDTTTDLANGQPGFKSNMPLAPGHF
T2 sequence (P23944 whole entry): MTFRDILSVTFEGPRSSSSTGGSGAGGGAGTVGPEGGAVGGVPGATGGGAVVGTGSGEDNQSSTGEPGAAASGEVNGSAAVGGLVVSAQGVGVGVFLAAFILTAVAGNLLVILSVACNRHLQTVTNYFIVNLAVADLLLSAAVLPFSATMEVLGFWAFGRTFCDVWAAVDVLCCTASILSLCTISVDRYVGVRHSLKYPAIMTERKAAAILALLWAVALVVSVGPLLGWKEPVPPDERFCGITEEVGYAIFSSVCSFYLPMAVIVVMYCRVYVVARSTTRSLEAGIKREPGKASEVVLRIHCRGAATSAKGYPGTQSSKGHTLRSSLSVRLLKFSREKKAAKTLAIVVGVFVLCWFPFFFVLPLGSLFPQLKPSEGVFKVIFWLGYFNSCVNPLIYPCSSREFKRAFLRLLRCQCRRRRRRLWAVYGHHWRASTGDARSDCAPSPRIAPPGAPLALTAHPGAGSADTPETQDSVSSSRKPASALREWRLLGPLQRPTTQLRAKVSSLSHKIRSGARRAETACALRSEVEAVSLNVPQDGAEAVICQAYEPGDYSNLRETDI
T2 sequence (P43140 whole entry): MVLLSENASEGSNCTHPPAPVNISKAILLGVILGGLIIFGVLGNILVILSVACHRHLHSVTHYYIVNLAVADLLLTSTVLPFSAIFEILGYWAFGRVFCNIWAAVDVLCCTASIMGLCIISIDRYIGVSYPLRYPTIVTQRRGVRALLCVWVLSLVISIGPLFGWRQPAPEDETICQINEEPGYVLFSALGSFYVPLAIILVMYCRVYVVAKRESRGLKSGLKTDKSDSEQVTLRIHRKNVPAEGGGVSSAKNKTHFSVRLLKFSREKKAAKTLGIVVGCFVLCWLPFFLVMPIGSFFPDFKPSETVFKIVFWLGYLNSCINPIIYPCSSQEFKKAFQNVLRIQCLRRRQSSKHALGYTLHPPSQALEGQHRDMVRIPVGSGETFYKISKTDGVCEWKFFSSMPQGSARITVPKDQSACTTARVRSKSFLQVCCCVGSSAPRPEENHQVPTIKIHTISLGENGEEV
The assay can be described thus: Displacement of [3H]prazosin from adrenoceptor alpha1 in Sprague-Dawley rat brain after 45 mins by scintillation counting. The essentials:
as §1

Another assay is filed under the species Rattus norvegicus. As to the kind of experiment: Displacement of [3H]BFI from imidazoline I2 in Sprague-Dawley rat brain membranes at 1 X 10^6 after 45 mins by scintillation counting. Format: cell membranes. The conditions noted are these: Membrane. (Displacement assays read how much labelled ligand stays bound in the presence of the test substance.)
Another assay has as its target Nischarin (Rattus norvegicus, UniProt Q4G017). The assay can be described thus: Displacement of [3H]clonidine from imidazoline I1 receptor in Sprague-Dawley rat kidney membranes after 45 mins by scintillation counting. The assay is classed as cell membranes, Membrane. In a few lines:
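Crude P2 membranes from male Sprague–Dawley rat kidney, 0.2–0.5 mg protein. […] Specific binding defined by 10 µM rilmenidine. 11 concentrations from 0.01 to 100 µM, 50 mM Tris-HCl pH 7.4, 45 min at RT. Filtration and scintillation counting; IC50.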

Sequence of Nischarin (Q4G017 whole entry): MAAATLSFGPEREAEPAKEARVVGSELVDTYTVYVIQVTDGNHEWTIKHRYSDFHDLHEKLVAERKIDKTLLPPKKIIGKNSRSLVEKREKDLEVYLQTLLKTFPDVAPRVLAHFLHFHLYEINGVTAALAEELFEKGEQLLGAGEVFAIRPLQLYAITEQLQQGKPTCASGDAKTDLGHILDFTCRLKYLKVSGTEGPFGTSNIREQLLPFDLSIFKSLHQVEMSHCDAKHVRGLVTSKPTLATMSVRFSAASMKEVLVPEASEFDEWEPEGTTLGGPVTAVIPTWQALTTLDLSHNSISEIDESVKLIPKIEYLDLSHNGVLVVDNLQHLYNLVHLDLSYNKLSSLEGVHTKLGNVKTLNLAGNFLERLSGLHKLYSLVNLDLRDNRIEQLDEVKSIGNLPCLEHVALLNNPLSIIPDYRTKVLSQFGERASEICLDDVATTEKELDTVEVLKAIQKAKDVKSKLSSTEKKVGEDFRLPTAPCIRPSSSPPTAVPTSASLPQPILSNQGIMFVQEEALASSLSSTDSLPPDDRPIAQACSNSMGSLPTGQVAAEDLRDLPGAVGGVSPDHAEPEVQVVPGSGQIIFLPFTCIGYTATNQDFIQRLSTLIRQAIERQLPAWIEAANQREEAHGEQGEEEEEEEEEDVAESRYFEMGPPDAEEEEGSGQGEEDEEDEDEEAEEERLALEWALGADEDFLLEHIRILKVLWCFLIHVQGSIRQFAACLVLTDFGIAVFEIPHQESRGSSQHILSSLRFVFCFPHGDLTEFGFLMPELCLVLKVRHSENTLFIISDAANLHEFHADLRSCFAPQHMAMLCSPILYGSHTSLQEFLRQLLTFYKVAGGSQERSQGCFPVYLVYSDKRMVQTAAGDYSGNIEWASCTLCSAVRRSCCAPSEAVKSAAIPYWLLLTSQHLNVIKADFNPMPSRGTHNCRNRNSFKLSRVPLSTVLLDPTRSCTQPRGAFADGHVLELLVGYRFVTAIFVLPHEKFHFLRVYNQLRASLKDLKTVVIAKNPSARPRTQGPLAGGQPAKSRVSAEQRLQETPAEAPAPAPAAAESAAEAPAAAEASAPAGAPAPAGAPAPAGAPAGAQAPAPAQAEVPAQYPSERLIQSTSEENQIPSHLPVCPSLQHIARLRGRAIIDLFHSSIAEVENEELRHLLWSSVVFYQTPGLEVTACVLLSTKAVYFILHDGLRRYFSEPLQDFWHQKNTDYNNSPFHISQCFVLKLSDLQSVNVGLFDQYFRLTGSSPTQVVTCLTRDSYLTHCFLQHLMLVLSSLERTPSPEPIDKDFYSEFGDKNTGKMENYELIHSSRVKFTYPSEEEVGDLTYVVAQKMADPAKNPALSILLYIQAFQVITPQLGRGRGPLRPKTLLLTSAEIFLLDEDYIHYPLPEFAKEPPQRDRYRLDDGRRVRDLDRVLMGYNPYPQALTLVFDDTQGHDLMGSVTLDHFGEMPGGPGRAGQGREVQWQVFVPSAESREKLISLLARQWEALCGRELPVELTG

The Ki is the equilibrium dissociation constant of an inhibitor or competing ligand from its target. The low end stands for tighter binding, the high end for weaker binding. Broadly, the IC50 is the concentration that gives 50% inhibition. High values mean weaker potency, low ones greater potency. `Cl.Cl.c1ccc(Cc2nc3ccccc3n2CC2=NCCN2)cc1`: the figures for the inhibitory constant (Ki) in assay [1] and in assay [2] were 11.2 µM and 30.9 µM, respectively. In addition, the outcome in the assay listed under Rattus norvegicus was inactive. The molecule further showed a half-inhibitory concentration (IC50) at Nischarin of 21 µM.
